According to ChEMBL document CHEMBL4270522, “Halogenated trimethoprim derivatives as multidrug-resistant Staphylococcus aureus therapeutics” (Bioorg Med Chem, 2018):
In brackets after ≈: the same amount, converted by molar mass.

What was measured:
[1] = system: Staphylococcus aureus; assay: Bactericidal activity against hospital-associated methicillin-resistant Staphylococcus aureus COL preincubated for 20 hrs followed by agar plating and measured after 18 to 20 hrs; assay type: functional
Outline: (§1)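 MBC taken from broth microdilution (final about 10^5 CFU/mL, Mueller-Hinton broth, 37 °C for 20 h). Clear wells (basal optical density) were spread on TSA plates and incubated at 37 °C for 18–20 h. The lowest concentration giving no colonies is reported. At least triplicate.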

[2] = system: Staphylococcus aureus; assay: Antibacterial activity against methicillin-susceptible Staphylococcus aureus ATCC 29213 after 20 hrs by CLSI microdilution assay; assay type: functional; settings: ATCC 29213, 20 h
[3] = system: Staphylococcus aureus; assay: Antibacterial activity against methicillin-resistant Staphylococcus aureus USA300 after 20 hrs by CLSI microdilution assay; assay type: functional; settings: USA300, 20 h
[4] = system: Staphylococcus aureus; assay: Antibacterial activity against hospital-associated methicillin-resistant Staphylococcus aureus COL after 20 hrs by CLSI microdilution assay; assay type: functional
[5] = system: Staphylococcus aureus; assay: Bactericidal activity against methicillin-resistant Staphylococcus aureus USA300 preincubated for 20 hrs followed by agar plating and measured after 18 to 20 hrs; assay type: functional; outline: as §1
[6] = system: Staphylococcus aureus; assay: Antibacterial activity against hospital-associated methicillin-resistant Staphylococcus aureus COL at 5 ug after 18 to 20 hrs by CLSI disk diffusion assay; assay type: functional; settings: read-out: DIZ
Outline: (§2)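 Disk diffusion on 4 mm Mueller-Hinton agar swabbed with about 10^8 CFU/mL suspension in PBS; 6 mm paper disk loaded with 5 µg compound in DMSO; 37 °C ambient air for 18–20 h; diameter of the complete inhibition zone measured in mm with callipers from the plate back; at least three independent experiments, mean with standard error; 6 mm means no inhibition.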

[7] = system: Staphylococcus aureus; assay: Bactericidal activity against methicillin-susceptible Staphylococcus aureus ATCC 29213 preincubated for 20 hrs followed by agar plating and measured after 18 to 20 hrs; assay type: functional
Outline: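 Broth microdilution per CLSI guideline. Compounds diluted 2-fold in MHB from 100 mM DMSO stocks. Inoculum ~10^5 CFU/mL final, from overnight TSB culture diluted in PBS. Plates incubated at 37 °C. Wells without growth by optical density spread on TSA and incubated at 37 °C. MBC is the lowest concentration giving no colonies. At least triplicate.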

[8] = system: Staphylococcus aureus; assay: Antibacterial activity against methicillin-resistant Staphylococcus aureus USA300 at 5 ug after 18 to 20 hrs by CLSI disk diffusion assay; assay type: functional; settings: read-out: DIZ; outline: as §2
[9] = system: A549; assay: Cytotoxicity against human A549 cells after 24 to 48 hrs by fluorescence-based assay; assay type: cell-based
Outline: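 A549 cells, ~10^4 per well in DMEM, given 2-fold serial dilutions of compound (DMSO stock diluted in DMEM). Incubated at 37 °C, 5% CO2. PrestoBlue added for 1 h, then fluorescence read at excitation 535 nm and emission 610 nm as a measure of viable cells.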

[10] = system: Staphylococcus aureus; assay: Antibacterial activity against methicillin-susceptible Staphylococcus aureus ATCC 25923 at 5 ug after 18 to 20 hrs by CLSI disk diffusion assay; assay type: functional; settings: read-out: DIZ
Outline: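 Mueller-Hinton agar, 4 mm deep, swabbed with PBS-diluted overnight TSB culture (~10^8 CFU/mL). Paper disk (6 mm) loaded with compound in DMSO, incubated 37 °C in ambient air. Complete inhibition zone diameter read from plate back with callipers; 6 mm means no inhibition. At least three independent experiments, mean with standard error.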

[11] = system: Staphylococcus aureus; assay: Synergistic antibacterial activity against methicillin-susceptible Staphylococcus aureus ATCC 29213 in presence of TMP after 20 hrs by broth microdilution-based checkerboard titration assay; assay type: functional
[12] = system: Staphylococcus aureus; assay: Synergistic antibacterial activity against methicillin-susceptible Staphylococcus aureus ATCC 29213 in presence of TMP-Cl after 20 hrs by broth microdilution-based checkerboard titration assay; assay type: functional
[13] = system: Staphylococcus aureus; assay: Synergistic antibacterial activity against methicillin-resistant Staphylococcus aureus USA300 in presence of TMP-Cl after 20 hrs by broth microdilution-based checkerboard titration assay; assay type: functional
[14] = system: Staphylococcus aureus; assay: microbe, parasite or virus in culture; assay type: functional; settings: ATCC 29213, 20 h
[15] = system: Staphylococcus aureus; assay: Synergistic antibacterial activity against methicillin-resistant Staphylococcus aureus USA300 in presence of TMP-I after 20 hrs by broth microdilution-based checkerboard titration assay; assay type: functional
[16] = system: Staphylococcus aureus; assay: Potentiation of TMP-Cl-mediated antibacterial activity against hospital-associated methicillin-resistant Staphylococcus aureus COL assessed as TMP-Cl MIC after 20 hrs by CLSI microdilution assay (reference value: 5 microg/ml); assay type: functional
[17] = system: Staphylococcus aureus; assay: Potentiation of TMP-I-mediated antibacterial activity against hospital-associated methicillin-resistant Staphylococcus aureus COL assessed as TMP-I MIC after 20 hrs by CLSI microdilution assay (reference value: 2.50 microg/ml); assay type: functional
[18] = system: Staphylococcus aureus; assay: Potentiation of TMP-Br-mediated antibacterial activity against hospital-associated methicillin-resistant Staphylococcus aureus COL assessed as TMP-Br MIC after 20 hrs by CLSI microdilution assay (reference value: 5 microg/ml); assay type: functional
[19] = system: Staphylococcus aureus; assay: Potentiation of TMP-Cl-mediated antibacterial activity against methicillin-resistant Staphylococcus aureus USA300 assessed as TMP-Cl MIC after 20 hrs by CLSI microdilution assay (reference value: 2.50 microg/ml); assay type: functional; settings: USA300, 20 h
[20] = system: Staphylococcus aureus; assay: microbe, parasite or virus in culture; assay type: functional; settings: USA300, 20 h
[21] = system: Staphylococcus aureus; assay: Synergistic antibacterial activity against methicillin-susceptible Staphylococcus aureus ATCC 29213 in presence of TMP-I after 20 hrs by broth microdilution-based checkerboard titration assay; assay type: functional
[22] = system: Staphylococcus aureus; assay: microbe, parasite or virus in culture; assay type: functional; settings: USA300, 20 h; remark: listed apart in the source
[23] = system: Staphylococcus aureus; assay: microbe, parasite or virus in culture; assay type: functional; settings: ATCC 29213, 20 h; remark: listed apart in the source
[24] = system: Staphylococcus aureus; assay: Synergistic antibacterial activity against hospital-associated methicillin-resistant Staphylococcus aureus COL in presence of TMP-Br after 20 hrs by broth microdilution-based checkerboard titration assay; assay type: functional
[25] = system: Staphylococcus aureus; assay: Synergistic antibacterial activity against hospital-associated methicillin-resistant Staphylococcus aureus COL in presence of TMP after 20 hrs by broth microdilution-based checkerboard titration assay; assay type: functional
[26] = system: Staphylococcus aureus; assay: Potentiation of TMP-mediated antibacterial activity against hospital-associated methicillin-resistant Staphylococcus aureus COL assessed as TMP MIC after 20 hrs by CLSI microdilution assay (reference value: 5 microg/ml); assay type: functional
[27] = system: Staphylococcus aureus; assay: Synergistic antibacterial activity against hospital-associated methicillin-resistant Staphylococcus aureus COL in presence of TMP-I after 20 hrs by broth microdilution-based checkerboard titration assay; assay type: functional
[28] = system: Staphylococcus aureus; assay: microbe, parasite or virus in culture; assay type: functional; settings: USA300, 20 h; remark: listed apart in the source
[29] = system: Staphylococcus aureus; assay: Synergistic antibacterial activity against hospital-associated methicillin-resistant Staphylococcus aureus COL in presence of TMP-Cl after 20 hrs by broth microdilution-based checkerboard titration assay; assay type: functional
[30] = system: Staphylococcus aureus; assay: Synergistic antibacterial activity against methicillin-susceptible Staphylococcus aureus ATCC 29213 in presence of TMP-Br after 20 hrs by broth microdilution-based checkerboard titration assay; assay type: functional
[31] = system: Staphylococcus aureus; assay: microbe, parasite or virus in culture; assay type: functional; settings: ATCC 29213, 20 h; remark: listed apart in the source
[32] = system: Staphylococcus aureus; assay: Synergistic antibacterial activity against methicillin-resistant Staphylococcus aureus USA300 in presence of TMP-Br after 20 hrs by broth microdilution-based checkerboard titration assay; assay type: functional
[33] = system: Staphylococcus aureus; assay: Synergistic antibacterial activity against methicillin-resistant Staphylococcus aureus USA300 in presence of TMP after 20 hrs by broth microdilution-based checkerboard titration assay; assay type: functional
[34] = system: Staphylococcus aureus; assay: microbe, parasite or virus in culture; assay type: functional; settings: ATCC 29213, 20 h; remark: listed apart in the source
[35] = system: Staphylococcus aureus; assay: Synergistic antibacterial activity against hospital-associated methicillin-resistant Staphylococcus aureus COL assessed as fractional inhibitory concentration index in presence of sulfamethoxazole after 18 hrs by broth microdilution-based checkerboard titration assay; assay type: functional
[36] = system: Staphylococcus aureus; assay: Synergistic antibacterial activity against methicillin-resistant Staphylococcus aureus USA300 in presence of sulfamethoxazole after 20 hrs by broth microdilution-based checkerboard titration assay; assay type: functional
[37] = system: Staphylococcus aureus; assay: Potentiation of sulfamethoxazole-mediated antibacterial activity against methicillin-susceptible Staphylococcus aureus ATCC 29213 assessed as sulfamethoxazole MIC after 20 hrs by CLSI microdilution assay (reference value: 100 microg/ml); assay type: functional; settings: ATCC 29213, 20 h
[38] = system: Staphylococcus aureus; assay: Potentiation of sulfamethoxazole-mediated antibacterial activity against hospital-associated methicillin-resistant Staphylococcus aureus COL assessed as sulfamethoxazole MIC after 20 hrs by CLSI microdilution assay (reference value: 200 microg/ml); assay type: functional
[39] = system: Staphylococcus aureus; assay: Synergistic antibacterial activity against methicillin-susceptible Staphylococcus aureus ATCC 29213 in presence of sulfamethoxazole after 20 hrs by broth microdilution-based checkerboard titration assay; assay type: functional
[40] = system: Staphylococcus aureus; assay: Synergistic antibacterial activity against methicillin-susceptible Staphylococcus aureus ATCC 29213 assessed as fractional inhibitory concentration index in presence of sulfamethoxazole after 18 hrs by broth microdilution-based checkerboard titration assay; assay type: functional
[41] = system: Staphylococcus aureus; assay: Synergistic antibacterial activity against hospital-associated methicillin-resistant Staphylococcus aureus COL in presence of sulfamethoxazole after 20 hrs by broth microdilution-based checkerboard titration assay; assay type: functional
[42] = system: Staphylococcus aureus; assay: Synergistic antibacterial activity against methicillin-resistant Staphylococcus aureus USA300 assessed as fractional inhibitory concentration index in presence of sulfamethoxazole after 18 hrs by broth microdilution-based checkerboard titration assay; assay type: functional
[43] = system: Staphylococcus aureus; assay: Potentiation of sulfamethoxazole-mediated antibacterial activity against methicillin-resistant Staphylococcus aureus USA300 assessed as sulfamethoxazole MIC after 20 hrs by CLSI microdilution assay (reference value: 100 microg/ml); assay type: functional; settings: USA300, 20 h

In the case of `COc1ccc(Cc2cnc(N)nc2N)cc1OC` [DIAVERIDINE], the MBC [1] is reported as 20 µg/mL (≈ 76.8 µM), the MIC [2] is reported as 5 µg/mL (≈ 19.2 µM) and the MIC [3] is reported as 5 µg/mL (≈ 19.2 µM). The MIC [4] was 10 µg/mL (≈ 38.4 µM), the MBC [5] was 10 µg/mL (≈ 38.4 µM) and the zone of inhibition at 5 µg/disc [6] was 6 mm. For the same molecule, the MBC [7] was 5 µg/mL (≈ 19.2 µM), the zone of inhibition at 5 µg/disc [8] was 6 mm and the IC50 [9] was greater than 1000 µM. It also gave a zone of inhibition at 5 µg/disc [10] of 8.81 mm.
Molecule `Cc1cc(NS(=O)(=O)c2ccc(N)cc2)no1` [SULFAMETHOXAZOLE] has an FIC [11] of 0.06, an FIC [12] of 0.06 and an FIC [13] of 0.06. The MIC [14] was 0.08 µg/mL (≈ 0.316 µM), the FIC [15] was 0.06 and the MIC [16] was 0.31 µg/mL. It also gave an MIC [2] of 100 µg/mL (≈ 395 µM), an MIC [17] of 0.16 µg/mL and an MIC [3] of 100 µg/mL (≈ 395 µM). The MIC [18] was 0.31 µg/mL, the MIC [19] was 0.16 µg/mL and the MIC [4] was 200 µg/mL (≈ 790 µM). For the same molecule, the MIC [20] was 0.08 µg/mL (≈ 0.316 µM), the FIC [21] was 0.06 and the MIC [22] was 0.08 µg/mL (≈ 0.316 µM). For the same molecule, the MIC [23] was 0.08 µg/mL (≈ 0.316 µM), the FIC [24] was 0.06 and the FIC [25] was 0.06. It also gave an MIC [26] of 0.31 µg/mL, an FIC [27] of 0.06 and an MIC [28] of 0.16 µg/mL (≈ 0.632 µM). For the same molecule, the FIC [29] was 0.06, the FIC [30] was 0.06 and the MIC [31] was 0.08 µg/mL (≈ 0.316 µM). The FIC [32] was 0.12, the FIC [33] was 0.06 and the MIC [34] was 0.08 µg/mL (≈ 0.316 µM).
In the case of `COc1cc(Cc2cnc(N)nc2N)cc(OC)c1OC` [TRIMETHOPRIM], the “fractional inhibitory concentration index (FICI)” value [35] is reported as 0.12, the MBC [1] is reported as 10 µg/mL (≈ 34.4 µM) and the MIC [2] is reported as 1.25 µg/mL (≈ 4.31 µM). The MIC [3] was 1.25 µg/mL (≈ 4.31 µM), the FIC [36] was 0.06 and the MIC [4] was 5 µg/mL (≈ 17.2 µM). It also gave an MIC [37] of 6.25 µg/mL, an MIC [38] of 12.5 µg/mL and an MBC [5] of 2.5 µg/mL (≈ 8.61 µM). The zone of inhibition at 5 µg/disc [6] was 6 mm, the FIC [39] was 0.06 and the “fractional inhibitory concentration index (FICI)” value [40] was 0.12. The FIC [41] was 0.06, the MBC [7] was 1.25 µg/mL (≈ 4.31 µM) and the zone of inhibition at 5 µg/disc [8] was 22.8 mm. The “fractional inhibitory concentration index (FICI)” value [42] was 0.12, the MIC [43] was 6.25 µg/mL and the zone of inhibition at 5 µg/disc [10] was 20.2 mm.
